Activity calls are given as the source filed them. No cut-off for these calls is given here.
experiment: Antioxidant activity assessed as DPPH radical scavenging activity at 100 ug/ml measured after 30 mins; format: functional
Summary of the method: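 DPPH radical scavenging with compounds at 100 µg/mL; mixture incubated at room temperature for 30 min, absorbance read at 517 nm; ascorbic acid as reference inhibitor; percentage activity given as mean ± SEM.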

Row | SMILES | Activity
1 | CCCC(=O)NC(=S)Nc1ccc(S(=O)(=O)Nc2ncccn2)cc1 | inactive
2 | O=C(NC(=S)Nc1ccc(S(=O)(=O)Nc2ncccn2)cc1)c1ccc(F)cc1 | inactive
3 | COc1ccc(C(=O)NC(=S)Nc2ccc(S(=O)(=O)Nc3ncccn3)cc2)cc1 | inactive
4 | CCCCCCCC(=O)NC(=S)Nc1ccc(S(=O)(=O)Nc2ncccn2)cc1 | inactive
5 | O=C1O[C@H]([C@@H](O)CO)C(O)=C1O | Active
6 | CCCCCCC(=O)NC(=S)Nc1ccc(S(=O)(=O)Nc2ncccn2)cc1 | inactive
7 | O=C(NC(=S)Nc1ccc(S(=O)(=O)Nc2ncccn2)cc1)c1ccccc1Cl | inactive
8 | O=C(NC(=S)Nc1ccc(S(=O)(=O)Nc2ncccn2)cc1)c1ccc(Cl)cc1Cl | Active
9 | CC(=O)NC(=S)Nc1ccc(S(=O)(=O)Nc2ncccn2)cc1 | inactive
10 | O=C(NC(=S)Nc1ccc(S(=O)(=O)Nc2ncccn2)cc1)c1ccc(Cl)cc1 | inactive
11 | O=C(NC(=S)Nc1ccc(S(=O)(=O)Nc2ncccn2)cc1)c1cc([N+](=O)[O-])cc([N+](=O)[O-])c1 | Active
